Experimental data published in ChEMBL document CHEMBL1150626, “Interiotherins C and D, two new lignans from Kadsura interior and antitumor-promoting effects of related neolignans on Epstein-Barr virus activation” (J Nat Prod, 2002).

Assays:
Assay type in all cases: cell-based
Raji [1] = assay: Inhibition of TPA-induced EBV-early antigen activation in human Raji cells assessed as EA activation at 1000 mol ratio relative to TPA; design: scale not given: the % may be the effect or the level left; conditions: human gammaherpesvirus 4
Raji [2] = assay: Inhibition of TPA-induced EBV-early antigen activation in human Raji cells assessed as EA activation at 500 mol ratio relative to TPA; design: scale not given: the % may be the effect or the level left; conditions: human gammaherpesvirus 4
Raji [3] = assay: Inhibition of TPA-induced EBV-early antigen activation in human Raji cells assessed as EA activation at 100 mol ratio relative to TPA; design: scale not given: the % may be the effect or the level left; conditions: human gammaherpesvirus 4
Raji [4] = assay: Inhibition of TPA-induced EBV-early antigen activation in human Raji cells assessed as EA activation at 10 mol ratio relative to TPA; design: scale not given: the % may be the effect or the level left; conditions: human gammaherpesvirus 4
Raji [5] = assay: Cytotoxicity against human Raji cells at 1000 mol ratio by trypan blue staining method
Method in brief: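 Viability was assessed by trypan blue staining in Raji cells treated as in the EBV-EA assay: 48 h at 37 °C with n-butyric acid 4 mM, TPA and test compound in DMSO. Results are expressed as percent viable cells.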

| SMILES | Activity (Raji [1]) [%] | Activity (Raji [2]) [%] | Activity (Raji [3]) [%] | Activity (Raji [4]) [%] | Activity (Raji [5]) [%] |
| --- | --- | --- | --- | --- | --- |
| COc1cc2c(c(OC)c1OC)-c1c(cc3c(c1OC)OCO3)[C@H](OC(=O)c1ccccc1)[C@@](C)(O)[C@@H](C)C2 [GOMISIN G] | 18.9 | 59.2 | 81.4 | 100 | 60 |
| C/C=C(/C)C(=O)O[C@H]1c2cc3c(c4c2[C@]2(CO4)C(=CC(=O)C(OC)=C2OC)C[C@@H](C)[C@H]1C)OCO3 [INTERIORIN] | 13.5 | 52 | 77.4 | 100 | 60 |
| C/C=C(/C)C(=O)O[C@H]1c2cc3c(c4c2[C@@]2(CO4)C(=O)C(=O)C(OC)=C/C2=C/[C@@H](C)[C@H]1C)OCO3 [INTERIOTHERIN D] | 11.5 | 55.8 | 75 | 94.8 | 60 |
| COc1cc2c(c(OC)c1OC)-c1c(cc3c(c1OC)OCO3)C[C@H](C)[C@@](C)(O)C2 [GOMISIN A] |  |  |  |  | 70 |
| COc1c2c(cc3c1-c1c(cc4c(c1OC)OCO4)[C@H](OC(=O)c1ccccc1)[C@@H](C)[C@@H](C)C3)OCO2 [INTERIOTHERIN A] | 18.3 | 60.1 | 85.7 | 100 | 60 |
| C/C=C(/C)C(=O)O[C@H]1c2cc3c(c(OC)c2-c2c(cc4c(c2OC)OCO4)C[C@H](C)[C@@H]1C)OCO3 [ANGELOYLGOMISIN R] | 10.6 | 55.6 | 79 | 100 | 60 |
| C/C=C(/C)C(=O)O[C@H]1c2cc3c(c(OC)c2-c2c(cc4c(c2OC)OCO4)C[C@H](C)[C@]1(C)O)OCO3 [INTERIOTHERIN B] | 11.6 | 57.2 | 80.3 | 100 | 60 |
| COc1cc2c(c(OC)c1OC)-c1c(cc3c(c1OC)OCO3)C[C@H](C)[C@](C)(O)[C@H]2OC(=O)c1ccccc1 [GOMISIN C] | 19.7 | 60.2 | 87.4 | 100 | 60 |
| COc1c2c(cc3c1-c1c(cc4c(c1OC)OCO4)C[C@H](C)[C@H](C)C3)OCO2 [SCHISANDRIN C] | 2.6 | 50.7 | 73.6 | 92.1 | 70 |
| COc1cc2c(c(OC)c1OC)-c1c(cc3c(c1OC)OCO3)[C@@H]1O[C@H]2[C@@H](C)[C@H]1C [NEOKADSURANIN] | 4.7 | 51.6 | 72.9 | 92.6 | 70 |
| COc1cc2c(c(OC)c1OC)-c1c(cc3c(c1OC)OCO3)[C@H](OC(C)=O)[C@H](C)[C@H](C)C2 [KADSURIN] | 15 | 58.3 | 79.9 | 100 | 60 |
| COc1cc2c(c(OC)c1OC)-c1c(cc3c(c1OC)OCO3)C[C@H](C)[C@](C)(O)C2 | 7.1 | 52.5 | 78.3 | 96.6 |  |
| C/C=C(/C)C(=O)O[C@H]1c2cc3c(c4c2C(C(=O)C(=O)OC)(CO4)/C(=C/C(=O)OC)C[C@@H](C)[C@H]1C)OCO3 (stereo not given in full) [HETEROCLITIN F] | 16.5 | 58.9 | 82.4 | 100 | 60 |
| C/C=C(/C)C(=O)O[C@H]1c2cc(OC)c(OC)c(OC)c2-c2c(cc3c(c2OC)OCO3)[C@H](OC(C)=O)[C@H](C)[C@@H]1C [INTERIOTHERIN C] | 16 | 59 | 78.9 | 100 | 60 |
| C/C=C(/C)C(=O)O[C@H]1c2cc3c(c4c2[C@@]2(CO4)C(=O)C(OC)=C(OC)C=C2C[C@@H](C)[C@H]1C)OCO3 [HETEROCLITIN D] | 9.4 | 54.7 | 76.2 | 100 | 70 |
